The values that follow come from PubChem BioAssay.

Assay [1] can be described thus: inhibitors of TNFa-induced NFkB p65 translocation, primary screen, imaging, HUVEC, MLSMR starter and 10KST1 sets (AID 438;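 active = inhibition above 20% together with a positive visual image hit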;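 note: compound added about 3h40 before a 20 min TNFalpha stimulation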;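 for inhibition: signal is the nuclear over cytoplasmic p65 intensity ratio per well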). The following applies: HUVEC TNFa-induced p65 nuclear translocation; cell count: measured here: nuclei count (cytotoxicity indicator), at 2.08 µM; inhibition: at 2 µM, stronger effect = higher value, 0% TNFa-plus-vehicle, 100% no-TNFa wells.
The nature of assay [2]: inhibitors of mutant huntingtin aggregation, primary screen, imaging, exon1htt(103Q)mCFP cells, high-content imaging (AID 483;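 active = visual image review flags a hit and inhibition of aggregation exceeds 20%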;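 note: compound exposure lasted 3 days before fixation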;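 for nuclei count: percent of the per-plate median nuclei count of sample wells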). As to conditions: exon1htt(103Q)mCFP cell line, aggregate imaging, at 2 µM; inhibition of aggregation: stronger effect = higher value; nuclei count: measured here: cell count, toxicity.
A short description of assay [3]: inhibitors of E-selectin induction by TNFa, primary screen, imaging, HUVEC, immunofluorescence, MLSMR starter and 10KST1 sets (AID 487;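 active = visually confirmed hit in the image check and inhibition above 20%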;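 for inhibition: signal is fraction of cell area covered by stained E-selectin grains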;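 for nuclei count: 100% = median nuclei count of all wells on the same plate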). The following applies: HUVEC TNFalpha-induced E-selectin immunofluorescence imaging, at 2 µM; inhibition: stronger effect = higher value; nuclei count: measured here: cell number, toxicity.
Assay [4] deals with Voltage-gated potassium channel subunit beta-2 (Rattus norvegicus) (UniProt P62483). The assay is described as follows: KvBeta enzyme negative modulators, primary screen, biochemical, NADPH fluorescence (AID 622).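 Note: slope of raw intensity against log time taken from 70 to 1610 s.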 As to conditions: recombinant KvBeta, 4-cyanobenzaldehyde reduction, at 10 µM, stronger effect = higher value.
Chain of Voltage-gated potassium channel subunit beta-2 (Rattus norvegicus) (P62483 whole entry, looked up): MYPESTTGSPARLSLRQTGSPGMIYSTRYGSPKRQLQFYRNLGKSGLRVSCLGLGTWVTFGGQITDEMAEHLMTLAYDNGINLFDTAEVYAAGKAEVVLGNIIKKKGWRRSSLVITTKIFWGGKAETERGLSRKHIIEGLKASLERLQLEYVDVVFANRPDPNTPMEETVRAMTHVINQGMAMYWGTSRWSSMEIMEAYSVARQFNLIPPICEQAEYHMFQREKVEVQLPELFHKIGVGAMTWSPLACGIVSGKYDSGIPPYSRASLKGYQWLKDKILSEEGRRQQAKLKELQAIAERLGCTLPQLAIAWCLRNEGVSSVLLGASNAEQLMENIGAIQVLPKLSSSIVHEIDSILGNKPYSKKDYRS
For assay [5] the target is unchanged. The assay is described as follows: KvBeta positive modulators, primary screen, biochemical, NADPH fluorescence (AID 623;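 active = NADPH fluorescence slope more negative than the mean of all samples by about 3 SD, 99.7% confidence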;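 note: fluorescence intensity change per second fitted from 20 to 320 s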). The following applies: Recombinant KvBeta, NADPH fluorescence decrease slope, 10 min; at 10 µM; stronger effect = lower value.
Assay [6] addresses Muscarinic acetylcholine receptor M4 (Homo sapiens) (UniProt P08173). The experiment in a line: compounds altering M4/GIRK thallium flux, either direction, primary screen, M4 allosteric agonist project, cell-based, HEK293 M4/GIRK, BTC-AM (AID 625;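 active = fluorescence slope after compound addition differing from the mean of all tested samples at 99.7% confidence, mostly higher but some lower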;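 note: thallium influx through GIRK channels coupled to M4 in HEK293 cells with BTC-AM dye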). The following applies: at 10 µM, actives lie on both sides. Summed up: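 assay system = HEK293 cells with M4 receptor and GIRK channels | medium = pH 7.3 thallium assay buffer | doses = 10 µM final, single point | timing = cells overnight at 37 °C, BTC-AM loading 1 h, reads 2 min total | signal = BTC-AM fluorescence, 1 Hz kinetic reads | read-out = post-addition slope, 15–24 s, of baseline-normalized fluorescence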

Assay [7] can be described thus: inhibitors of Sendai virus-induced IRF3 signaling, primary screen, TLR/RLR signaling modifier project, cell-based, Sendai virus stimulus, luciferase, 10K MLSCN set (AID 602276;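 active = inhibition at or above 50% at 10 µM; inactive = inhibition below 50%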;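 note: firefly luciferase from ISG56 promoter only with Renilla not read in this screen; 0% = Sendai virus plus DMSO and 100% = medium plus DMSO without virus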). The following applies: HEK293 RL24 IRF3 luciferase reporter, at 10 µM, stronger effect = higher value. (In general: In a reporter assay the amount or activity of a reporter protein is the signal.)
Assay [8] is described as follows: inhibitors of poly I:C-induced TLR3 signaling, primary screen, cell-based, poly I:C stimulus, luciferase, 10K MLSCN set (AID 602277;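 active = inhibition of the reporter signal at or above 50%; inactive = inhibition below 50%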). The following applies: HEK293-TLR3 RL24 IRF3 luciferase reporter, at 10 µM, stronger effect = higher value.

The source made the active and inactive calls.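 Rule for the calls, unless noted: active = fluorescence slope higher than the sample average by over 3 SD (cut at about -0.22 in these data, passing the limit was not always enough); inactive = the rest.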

Chain of Muscarinic acetylcholine receptor M4 (Homo sapiens) (P08173 whole entry, looked up): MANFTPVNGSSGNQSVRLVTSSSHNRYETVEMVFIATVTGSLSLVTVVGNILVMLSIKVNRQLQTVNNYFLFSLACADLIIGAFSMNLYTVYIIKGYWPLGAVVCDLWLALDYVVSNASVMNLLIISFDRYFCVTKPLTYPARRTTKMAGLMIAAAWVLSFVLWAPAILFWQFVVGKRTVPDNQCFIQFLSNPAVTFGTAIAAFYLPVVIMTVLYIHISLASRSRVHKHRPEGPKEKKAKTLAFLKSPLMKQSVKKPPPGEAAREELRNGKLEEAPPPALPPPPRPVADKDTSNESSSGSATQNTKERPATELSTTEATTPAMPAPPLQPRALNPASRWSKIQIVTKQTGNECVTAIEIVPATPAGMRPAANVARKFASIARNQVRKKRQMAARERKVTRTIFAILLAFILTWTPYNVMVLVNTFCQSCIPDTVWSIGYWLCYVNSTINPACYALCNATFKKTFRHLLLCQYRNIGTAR

Consider `CC(C)(C)c1ccccc1NC(=O)c1cccnc1`, for which the cell count in assay [1] worked out at 224. For the same molecule, the inhibition in assay [1] was -5.6% (inactive); in assay [3] it was -81.8% (inactive); in assay [7], 15.7% (inactive); in assay [8], 19.9% (inactive). In assay [2], the inhibition of aggregation was 28.5% (inactive). Further, the nuclei count in assay [2] was determined as 91.8%; in assay [3] it was 89.7%. Also, the fluorescence slope is -0.533 (inactive) in assay [4] and 0.00439 (inactive) in assay [6]. Moreover, the NADPH fluorescence slope in assay [5] is -2.2e-05 (inactive).
In the case of `Cc1ccc(N2CC(C(=O)N3CCN(C(=O)c4ccco4)CC3)CC2=O)cc1` (centres undefined), the cell count in assay [1] worked out at 600. Moreover, the inhibition in assay [1] was 2.2% (inactive); in assay [3], -39.1% (inactive); in assay [7] it was 17.5% (inactive); in assay [8], 21.1% (inactive). The inhibition of aggregation in assay [2] was -16.3% (inactive). In addition, the nuclei count in assay [2] amounted to 114%; in assay [3] it was 100%. In addition, the fluorescence slope was -0.571 (inactive) in assay [4] and 0.00509 (inactive) in assay [6]. Also, in assay [5], the NADPH fluorescence slope is -5.1e-05 (inactive).
For the molecule `CCn1c(SCC(=O)NCCc2ccc(Cl)cc2)nnc1-c1cccs1`, in assay [1], the cell count is 616. Moreover, the inhibition in assay [1] was 6.9% (inactive); in assay [3] it was -11.2% (inactive); in assay [7] it was -15.7% (inactive); in assay [8], -13.3% (inactive). In assay [2], the inhibition of aggregation was 25.3% (inactive). The values for the nuclei count in assay [2] and in assay [3] were 69.4% and 106%, respectively. Further, the figures for the fluorescence slope in assay [4] and in assay [6] were -0.572 (inactive) and 0.00799 (inactive), respectively. The NADPH fluorescence slope in assay [5] is -5e-05 (inactive).
As for `CN(CC(O)COCc1cccs1)C1CCCCC1` (centres undefined), in assay [1], the cell count worked out at 305. The inhibition in assay [1] was 10.6% (inactive); in assay [3] it was -5.5% (inactive); in assay [7] it was 11.7% (inactive); in assay [8] it was 17.5% (inactive). In assay [2], the inhibition of aggregation was 1.5% (inactive). The figures for the nuclei count in assay [2] and in assay [3] were 95.2% and 105%, respectively. For the same molecule, the fluorescence slope was -0.448 (inactive) in assay [4] and 0.00729 (inactive) in assay [6]. In assay [5], the NADPH fluorescence slope was -4.5e-05 (inactive).
Take `N#CCSc1nc2c(c(C3CC=CCC3)c1C#N)CCC2` (centres undefined): the cell count in assay [1] was found to be 436. In addition, the inhibition in assay [1] is 8% (inactive); in assay [3] it was -44.5% (inactive); in assay [7], -0.626% (inactive); in assay [8], 27.7% (inactive). Further, the inhibition of aggregation in assay [2] is -9.6% (inactive). For the same molecule, the nuclei count in assay [2] was 100%; in assay [3], 112%. Besides, the fluorescence slope in assay [4] was -0.552 (inactive); in assay [6] it was 0.00409 (inactive). In addition, the NADPH fluorescence slope in assay [5] was -1.6e-05 (inactive).
Turning to `Cc1ccc(OC(=O)CCc2c(C)nc3ncnn3c2C)cc1`, the cell count in assay [1] was determined as 634. Moreover, the inhibition in assay [1] was -10.5% (inactive); in assay [3], -84.1% (inactive); in assay [7], 0.226% (inactive); in assay [8], 8.51% (inactive). Besides, in assay [2], the inhibition of aggregation was 18.7% (inactive). Further, the results for the nuclei count in assay [2] and in assay [3] were 130% and 112%, respectively. In addition, the fluorescence slope is -0.551 (inactive) in assay [4] and 0.00538 (inactive) in assay [6]. Also, the NADPH fluorescence slope in assay [5] was 9.9e-06 (inactive).
With `COc1ccc(CCNC(=O)c2nc3ncccn3n2)cc1OC`, the cell count in assay [1] was found to be 643. In addition, the inhibition is -2.3% (inactive) in assay [1], -12.1% (inactive) in assay [3], 18.2% (inactive) in assay [7] and 18.1% (inactive) in assay [8]. The inhibition of aggregation in assay [2] is 13.7% (inactive). For the same molecule, the results for the nuclei count in assay [2] and in assay [3] were 82.2% and 100%, respectively. In addition, the values for the fluorescence slope in assay [4] and in assay [6] were -0.447 (inactive) and 0.00528 (inactive), respectively. Also, in assay [5], the NADPH fluorescence slope is -4.3e-05 (inactive).
Turning to `O=C(NCCN1CCOCC1)c1csc2c1CCCC2`, in assay [1], the cell count is 643. For the same molecule, the inhibition is -24.5% (inactive) in assay [1], -109% (inactive) in assay [3], 12.1% (inactive) in assay [7] and 2.09% (inactive) in assay [8]. In addition, in assay [2], the inhibition of aggregation is 22.6% (inactive). For the same molecule, the results for the nuclei count in assay [2] and in assay [3] were 109% and 116%, respectively. Further, the fluorescence slope in assay [4] is -0.257 (inactive); in assay [6], 0.0063 (inactive). For the same molecule, the NADPH fluorescence slope in assay [5] is -1.1e-05 (inactive).
As to `O=C1NCCCc2c1no[n+]2[O-]`, the cell count in assay [1] stood at 381. Besides, the inhibition in assay [1] was 5.3% (inactive); in assay [3], -31.3% (inactive); in assay [7], -17.2% (inactive); in assay [8] it was 6.4% (inactive). The inhibition of aggregation in assay [2] was 19.4% (inactive). Besides, the results for the nuclei count in assay [2] and in assay [3] were 54.8% and 107%, respectively. The fluorescence slope was -0.584 (inactive) in assay [4] and 0.00512 (inactive) in assay [6]. For the same molecule, the NADPH fluorescence slope in assay [5] is -6.4e-06 (inactive).

The term inhibition denotes the drop in the measured response relative to a control, in per cent.
